In ChEMBL document CHEMBL1143019, “Hybrid molecules of estrone: new compounds with potential antibacterial, antifungal, and antiproliferative activities” (2007):
≈ marks a conversion by molar mass, not a printed value.

Experiments:
[1] = test system: Staphylococcus aureus; experiment: Antibacterial activity against Staphylococcus aureus SG 511 after 24 hrs by micro-broth dilution method; format: functional; conditions: SG 511, 24 h
Method in brief: (§1)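 Microbroth dilution per NCCLS guidelines. Bacteria grown overnight at 37 °C in Mueller–Hinton broth. Compound solution serially diluted twofold in MHB, then wells inoculated to a final 5×10⁵ CFU/mL. Incubated 24 h at 37 °C. MIC (µg/mL) read on an automatic plate reader as the lowest dilution allowing no visible growth.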

[2] = test system: Mycobacterium avium; experiment: Antimicrobial activity against Mycobacterium avium My 330/88 after 14 days; format: functional; conditions: 336 h
[3] = test system: Mycobacterium kansasii; experiment: Antimicrobial activity against Mycobacterium kansasii My 6509/96 after 21 days; format: functional; conditions: 504 h
Method in brief: (§2)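 Run in Šula semisynthetic liquid medium containing bovine serum. Compounds added as DMSO solutions at final concentrations of […]. Each strain was also inoculated onto Löwenstein–Jensen medium to control inoculum sterility and growth.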

[4] = test system: HeLa; experiment: Cytotoxicity against human HeLa cells after 72 hrs; format: functional; conditions: for CC50: Homo sapiens, HeLa, 72 h
Method in brief: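 About 10,000 cells per well in RPMI 1640 were preincubated 48 h without compound. The 10 test concentrations were then applied onto the monolayers and incubated 72 h at 37 °C in humidified 5% CO₂. Monolayers fixed with glutaraldehyde, stained with 0.05% methylene blue, and eluted with 0.33 N HCl; optical density measured at 630 nm.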

[5] = test system: L929; experiment: Antiproliferative activity against mouse L929 cells after 72 hrs; format: functional; conditions: L929, 72 h
Method in brief: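 About 10,000 adherent cells per well in RPMI 1640 with 10% heat-inactivated FBS and penicillin/streptomycin, without HEPES. Exposed to 10 concentrations for 72 h at 37 °C in humidified 5% CO₂. Monolayers fixed with glutaraldehyde, stained 15 min with 0.05% methylene blue, and eluted with 0.33 N HCl; OD read at 630 nm. GI50 derived from dose–response curves relative to control.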

[6] = test system: Mycobacterium kansasii; experiment: Antimicrobial activity against Mycobacterium kansasii My 6509/96 after 7 days; format: functional; conditions: 168 h; method in brief: as §2
[7] = test system: Mycobacterium tuberculosis; experiment: Antimicrobial activity against Mycobacterium tuberculosis My 331/88 after 14 days; format: functional; conditions: 336 h
[8] = test system: Mycobacterium kansasii; experiment: Antimicrobial activity against Mycobacterium kansasii My 235/80 after 21 days; format: functional; conditions: 504 h; method in brief: as §2
[9] = test system: Mycolicibacterium vaccae; experiment: Antimicrobial activity against Mycobacterium vaccae 10670 after 24 hrs by micro-broth dilution method; format: functional; method in brief: as §1
[10] = test system: Mycolicibacterium fortuitum; experiment: Antimicrobial activity against Mycobacterium fortuitum Borstel after 24 hrs by microbroth dilution method; format: functional; method in brief: as §1
[11] = test system: Mycobacterium kansasii; experiment: Antimicrobial activity against Mycobacterium kansasii My 6509/96 after 14 days; format: functional; conditions: 336 h; method in brief: as §2
[12] = test system: K562; experiment: Antiproliferative activity against human K562 cells after 72 hrs; format: functional; conditions: K562, 72 h
Method in brief: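 About 10,000 suspension cells per well in RPMI 1640 with 10% heat-inactivated FBS and penicillin/streptomycin, without HEPES. Exposed to 10 concentrations for 72 h at 37 °C in humidified 5% CO₂. Wells diluted 1:50 in CASYTON and counted electronically, each result the mean of three successive counts. GI50 is where the concentration–response curve crosses 50% of control cell count.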

[13] = test system: Staphylococcus aureus; experiment: Antibacterial activity against methicillin-resistant Staphylococcus aureus 994/93 after 24 hrs by micro-broth dilution method; format: functional
Method in brief: (§3)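 Broth microdilution per NCCLS in Mueller–Hinton broth. Overnight cultures grown at 37 °C. Compound serially diluted twofold, then wells inoculated to a final 5×10⁵ CFU/mL. Plates held at 37 °C for 24 h. MIC (µg/mL) read on an automatic plate reader as the lowest dilution with no visible growth.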

[14] = test system: Staphylococcus aureus; experiment: Antibacterial activity against methicillin-resistant Staphylococcus aureus 134/94 after 24 hrs by microbroth dilution method; format: functional; method in brief: as §3
[15] = test system: Mycobacterium kansasii; experiment: Antimicrobial activity against Mycobacterium kansasii My 235/80 after 14 days; format: functional; conditions: 336 h; method in brief: as §2
[16] = test system: Mycolicibacterium smegmatis; experiment: Antimicrobial activity against Mycobacterium smegmatis SG 987 after 24 hrs by micro-broth dilution method; format: functional; method in brief: as §1
[17] = test system: Mycolicibacterium aurum; experiment: Antimicrobial activity against Mycobacterium aurum SB 66 after 24 hrs by micro-broth dilution method; format: functional; method in brief: as §1
[18] = test system: Mycobacterium kansasii; experiment: Antimicrobial activity against Mycobacterium kansasii My 235/80 after 7 days; format: functional; conditions: 168 h; method in brief: as §2
[19] = test system: Mycobacterium tuberculosis; experiment: Antimicrobial activity against Mycobacterium tuberculosis My 331/88 after 21 days; format: functional; conditions: 504 h
[20] = test system: Enterococcus faecalis; experiment: Antibacterial activity against Enterococcus faecalis 1528 after 24 hrs by micro-broth dilution method; format: functional; method in brief: as §1
[21] = test system: Mycobacterium avium; experiment: Antimicrobial activity against Mycobacterium avium My 330/88 after 21 days; format: functional; conditions: 504 h
[22] = test system: Micrococcus luteus; experiment: Antibacterial activity against Micrococcus luteus ATCC 10240 after 24 hrs by microbroth dilution method; format: functional; conditions: ATCC 10240, 24 h; method in brief: as §1
[23] = test system: Nakaseomyces glabratus; experiment: Antifungal activity against Candida glabrata 20/I after 48 hrs; format: functional
Method in brief: (§4)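 Modified NCCLS M27-A broth microdilution with clinical isolates subcultured on Sabouraud dextrose agar. Suspensions diluted 1:50 in RPMI 1640 to give a final inoculum of 0.5–2.5×10³ CFU/mL for yeasts or 0.5–5×10⁴ CFU/mL for molds. The RPMI had L-glutamine, no bicarbonate, and 0.165 M MOPS to pH 7.0. Twofold dilutions from 250 to 0.49. Plates held at 35 °C, humid, without agitation. MIC is the lowest concentration giving ≥80% inhibition versus drug-free control, read at 24 and 48 h.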

[24] = test system: Trichophyton benhamiae; experiment: Antifungal activity against Trichophyton mentagrophytes 445 after 120 hrs; format: functional, Arthroderma benhamiae
Method in brief: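 Same modified M27-A microdilution with the mold inoculum of 0.5–5×10⁴ CFU/mL. Medium was RPMI 1640 with L-glutamine, no bicarbonate, and 0.165 M MOPS at pH 7.0. Twofold dilutions from 250 to 0.49. Incubated at 35 °C in a humid atmosphere.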

[25] = test system: Candida albicans; experiment: Antifungal activity against Candida albicans ATCC 44859 after 48 hrs; format: functional; conditions: ATCC 44859, 48 h; method in brief: as §4
[26] = test system: Pichia kudriavzevii; experiment: Antifungal activity against Candida krusei E28 after 48 hrs; format: functional; method in brief: as §4
[27] = test system: Lichtheimia corymbifera; experiment: Antifungal activity against Absidia corymbifera 272 after 48 hrs; format: functional; method in brief: as §4
[28] = test system: Trichosporon beigelii; experiment: Antifungal activity against Trichosporon beigelii 1188 after 48 hrs; format: functional; method in brief: as §4

## c1ccc(CSc2ccncc2)cc1
[1]
  MIC: 100 µg/mL (≈ 497 µM)
[2]
  MIC: 125 µM (≈ 25.2 µg/mL)
[3]
  MIC: 125 µM (≈ 25.2 µg/mL)
[4]
  CC10: 14 µg/mL (≈ 69.6 µM)
  CC50: 23.6 µg/mL (≈ 117 µM)
[5]
  GI50: 34.3 µg/mL (≈ 170 µM)
[6]
  MIC: 62.5 µM (≈ 12.6 µg/mL)
[7]
  MIC: 125 µM (≈ 25.2 µg/mL)
[8]
  MIC: 125 µM (≈ 25.2 µg/mL)
[9]
  MIC: 50 µg/mL (≈ 248 µM)
[10]
  MIC: 50 µg/mL (≈ 248 µM)
[11]
  MIC: 125 µM (≈ 25.2 µg/mL)
[12]
  GI50: > 50 µg/mL
[13]
  MIC: 100 µg/mL (≈ 497 µM)
[14]
  MIC: > 100 µg/mL
[15]
  MIC: 125 µM (≈ 25.2 µg/mL)
[16]
  MIC: 100 µg/mL (≈ 497 µM)
[17]
  MIC: 25 µg/mL (≈ 124 µM)
[18]
  MIC: 62.5 µM (≈ 12.6 µg/mL)
[19]
  MIC: 125 µM (≈ 25.2 µg/mL)
[20]
  MIC: 100 µg/mL (≈ 497 µM)
[21]
  MIC: 125 µM (≈ 25.2 µg/mL)
[22]
  MIC: 100 µg/mL (≈ 497 µM)

## Cc1ccc(CSc2ccncc2)cc1
[1]
  MIC: 50 µg/mL (≈ 232 µM)
[2]
  MIC: 62.5 µM (≈ 13.5 µg/mL)
[3]
  MIC: 125 µM (≈ 26.9 µg/mL)
[4]
  CC10: 13.3 µg/mL (≈ 61.8 µM)
  CC50: 21.4 µg/mL (≈ 99.4 µM)
[5]
  GI50: 24.3 µg/mL (≈ 113 µM)
[6]
  MIC: 32 µM (≈ 6.89 µg/mL)
[7]
  MIC: 62.5 µM (≈ 13.5 µg/mL)
[8]
  MIC: 125 µM (≈ 26.9 µg/mL)
[9]
  MIC: 25 µg/mL (≈ 116 µM)
[10]
  MIC: 12.5 µg/mL (≈ 58.1 µM)
[11]
  MIC: 62.5 µM (≈ 13.5 µg/mL)
[12]
  GI50: 37.5 µg/mL (≈ 174 µM)
[13]
  MIC: 100 µg/mL (≈ 464 µM)
[14]
  MIC: 100 µg/mL (≈ 464 µM)
[15]
  MIC: 62.5 µM (≈ 13.5 µg/mL)
[16]
  MIC: 50 µg/mL (≈ 232 µM)
[17]
  MIC: 25 µg/mL (≈ 116 µM)
[18]
  MIC: 32 µM (≈ 6.89 µg/mL)
[19]
  MIC: 62.5 µM (≈ 13.5 µg/mL)
[20]
  MIC: 100 µg/mL (≈ 464 µM)
[21]
  MIC: 125 µM (≈ 26.9 µg/mL)
[22]
  MIC: 100 µg/mL (≈ 464 µM)

## Cc1ccc(CSc2cc[n+](CCCCCCCOc3ccc4c(c3)CC[C@@H]3[C@@H]4CC[C@]4(C)C(=O)CC[C@@H]34)cc2)cc1.[Br-]
[1]
  MIC: 1.56 µg/mL
[2]
  MIC: 8 µM
[3]
  MIC: 16 µM
[4]
  CC10: 1 µg/mL
  CC50: 1.9 µg/mL
[23]
  MIC: 7.8 µM
[5]
  GI50: 3.5 µg/mL
[6]
  MIC: 16 µM
[24]
  MIC: 7.8 µM
[7]
  MIC: 4 µM
[8]
  MIC: 16 µM
[9]
  MIC: 1.56 µg/mL
[10]
  MIC: 6.25 µg/mL
[11]
  MIC: 16 µM
[12]
  GI50: 13.1 µg/mL
[13]
  MIC: 3.12 µg/mL
[14]
  MIC: 3.12 µg/mL
[25]
  MIC: 3.9 µM
[26]
  MIC: 7.8 µM
[15]
  MIC: 16 µM
[16]
  MIC: 6.25 µg/mL
[17]
  MIC: 3.12 µg/mL
[18]
  MIC: 16 µM
[19]
  MIC: 8 µM
[27]
  MIC: 15.6 µM
[20]
  MIC: 3.12 µg/mL
[28]
  MIC: 7.8 µM
[21]
  MIC: 8 µM
[22]
  MIC: 0.8 µg/mL
